Compound activity as filed in PubChem BioAssay.
CHRM4 antagonist = antagonists of human muscarinic M4 receptor (CHRM4) | P08173 | CHO-hM4 cells, ACh EC80, Fluo-8 calcium fluorescence | inhibition, % at 3 µM | hit rate 0.73% among 360,000;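 active = inhibition above its plate's cutoff, the mean inhibition of sample wells plus 3 SD, cut at about 27% in these data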;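 note: 0% = acetylcholine EC80 with DMSO and 100% = DMSO without agonist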
Target sequence (P08173 whole entry, looked up): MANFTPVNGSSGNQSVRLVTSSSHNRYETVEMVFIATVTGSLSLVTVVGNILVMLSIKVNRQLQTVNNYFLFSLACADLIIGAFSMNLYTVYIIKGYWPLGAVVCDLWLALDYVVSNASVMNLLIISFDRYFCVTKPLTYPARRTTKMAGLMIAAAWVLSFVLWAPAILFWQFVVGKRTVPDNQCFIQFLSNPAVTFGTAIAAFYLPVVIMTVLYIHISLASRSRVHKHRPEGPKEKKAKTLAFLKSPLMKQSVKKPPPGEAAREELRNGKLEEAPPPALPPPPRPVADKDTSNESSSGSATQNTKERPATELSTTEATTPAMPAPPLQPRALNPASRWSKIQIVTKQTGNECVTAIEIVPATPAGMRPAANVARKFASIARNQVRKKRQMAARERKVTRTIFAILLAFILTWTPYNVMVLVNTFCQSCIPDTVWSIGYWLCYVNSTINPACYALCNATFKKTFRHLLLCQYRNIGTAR
CHRM4 PAM = potentiates acetylcholine response at human M4 receptor | P08173 | CHO-K1 hM4/Gqi5, Fluo-8 calcium fluorescence, ACh EC20; 0% = ACh EC20, 100% = maximal ACh | activation, % at 3 µM | hit rate 0.4% among 360,000;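 active = activation above its plate's cutoff, the mean activation of sample wells plus 3 SD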
M4 ag = CHRM4 agonism in calcium assay | CHO-K1 hM4/Gqi5, Fluo-8 calcium fluorescence; vehicle 0%, full acetylcholine response 100% | activation, % at 3 µM | hit rate 0.14% among 360,000;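 active = activation above the run mean over all test wells plus 3 SD, cut at about 32% in these data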;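 note: peak over basal fluorescence ratio per well then scaled between controls; 0% = DMSO wells and 100% = acetylcholine at EC100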
M5 PAM = potentiates acetylcholine response at human M5 receptor; P08912; CHO-K1 hM5, Fluo-8 calcium, ACh EC20 PAM; 0% = ACh EC20, 100% = ACh EC100; activation, % at 3 µM; hit rate 0.3% among 360,000; AID 624038;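 active = activation above the run cutoff, the mean activation of all test compounds plus 3 SD, cut at about 18% in these data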
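Assay system: CHO-K1 hM5 cells. Also added: acetylcholine at EC20 concentration, added after compound. Dosing: 3 µM, single dose. Times: compound preincubation 140 s before EC20 acetylcholine addition. Signal: Fluo-8 calcium fluorescence. Measure: % activation relative to EC20 and EC100 ACh responses. Repeats: singlicate, one well per test compound.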
M5 ag = CHRM5 agonism in calcium assay. CHO-K1 hM5 cells, Fluo-8 calcium fluorescence; 0% DMSO wells, 100% maximal acetylcholine response. hit rate 0.19% among 360,000. P08912. activation, % at 3 µM;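 active = activation above the run's mean over test compounds plus 3 SD, cut at about 23% in these data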;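 note: signal is peak over basal fluorescence ratio across the kinetic read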
M5 antag = antagonists of human muscarinic M5 receptor (CHRM5); inhibition, % at 3 µM; CHO-hM5 cells, Fluo-8 calcium fluorescence, ACh EC80; hit rate 0.59% among 360,000;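 active = inhibition above a per-plate cutoff, the mean of that plate's test compounds plus 3 SD, cut at about 27% in these data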;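 note: 0% = acetylcholine EC80 with DMSO and 100% = DMSO without agonist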
* hit, by the source's call; ! = not active in a repeat. An excerpt weighted towards active compounds, which were near 1.8% of everything screened.

SMILES | CHRM4 antagonist | CHRM4 PAM | M4 ag | M5 PAM | M5 ag | M5 antag
OC(c1ccc(F)cc1)(C1CCCCC1)C(CN1CCOCC1)c1ccccc1 (stereo unspecified) | -2 | -1 | -1 | 1 | -3 | -5
COc1ccccc1OC(=O)CCN1c2ccccc2Sc2ccccc21 | -14 | -2 | -1 | -8 | 0 | 9
COc1ccc([C@@H]2CC=C(C(=O)O)[C@H](c3ccc(F)cc3)N2S(=O)(=O)c2ccccc2C)cc1 | 0 | 3 | 3 | 9 | -1 | 1
COc1ccccc1NC(=O)C1=C(C)NC(=O)NC1c1ccc(C)cc1 (stereo unspecified) | 32* | -13 | 0 | -6 | -3 | 1
COc1ccc(NC(=O)c2cc(-c3cc(F)ccc3OC)n[nH]2)c(OC)c1 | -5 | -8 | 14 | -10 | 5 | 9
O=C(CCCc1c[nH]c2ccccc12)NCCc1c[nH]c2ccccc12 | 6 | -2 | 8 | 1 | 2 | 4
C=CCn1c2ccccc2c2nnc(SCC(N)=O)nc21 | 2 | 2 | 2 | -1 | -2 | 5
Cc1oc2nc(SCC(=O)N3CCCCC3)nc(N)c2c1C | -8 | 20* | 1 | -2 | -3 | 7
Cc1ccc(CSC(Nc2ccc(F)cc2)=C(C#N)C#N)cc1 | 24 | -9 | 8 | -17 | 6 | 31*
Cc1sc2nc(C3CC3)nc(N3CCN(C(=O)c4ccc(F)cc4)CC3)c2c1C | -10 | 18* | 3 | 1 | -5 | 14
CCOC(=O)c1sc(NNC(=O)c2ccc(F)cc2)nc1C | -3 | 13 | 3 | 25* | 14 | 8
S=c1[nH]nc(-c2ccco2)n1-c1cccc2ccccc12 | 5 | 6 | 1 | 46* | 2 | 13
Cc1cccc(C(=O)NNC(=S)NC(=O)c2ccccc2)c1 | 18 | -17 | 118* | -27 | 57* | 23
COc1ccc(C(=O)n2nc(C)c(Br)c2C)cc1 | 4 | 12 | 1 | 21* | -10 | -10
O=C(CSc1cc(Cl)ccc1Cl)NC1CCCC1 | 3 | -7 | 0 | 1 | -5 | 7
CCCOc1nnnn1-c1ccccc1 | -4 | 19* | 0 | 6 | -1 | 0
CCOC(=O)c1sc(=S)n(-c2ccccc2)c1N(C(C)=O)C(C)=O | -4 | 11 | 2 | 0 | -1 | 2
CCOc1cc(N2CCOCC2)c(OCC)cc1NC(=O)c1cccc(S(=O)(=O)N2CCOCC2)c1 | 12 | -4 | 4 | -4 | 6 | 11
CC(Oc1ccc2c(-c3ccccc3)cc(=O)oc2c1)C(=O)O (stereo unspecified) | 27* | -12 | 0 | -5 | -1 | 12
Cc1ccc(S(=O)(=O)N2CCOCC2)cc1C(=O)N1C(=O)c2cccc(N)c2C1=O | -26 | 27* | 1 | 3 | -1 | -5
COC(=O)c1cc(CN2CCN(c3ccccc3)CC2)ccc1O | 6 | -5 | 0 | -6 | -1 | -15
Cc1noc(C(=O)Nc2ccc(F)c(Cl)c2)c1Cl | 95* | -21 | 2 | -16 | 0 | 19
NC(=O)c1ccc(NC(=O)Cc2csc(-c3ccccc3)n2)cc1 | 3 | 9 | 3 | 0 | -1 | 4
